Laboratory results: ChEMBL document CHEMBL3352152, “Indolylmethylene benzo[h]thiazolo[2,3-b]quinazolinones: synthesis, characterization and evaluation of anticancer and antimicrobial activities” (Bioorg Med Chem Lett, 2014)
pIC50: −log10 of the molar value.

Tests used:
Aspergillus parasiticus = assay: Antifungal activity against Aspergillus parasiticus MTCC 8850 at 150 ug/ml after 48 hrs by agar well diffusion method; type: functional; settings: MTCC 8850, 48 h, read-out: IZ
Outline: (§1)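 Antifungal screen by agar well diffusion against C. albicans, C. glabrata, A. niger and A. parasiticus. Clotrimazole was the standard drug. Activity was recorded as zone of inhibition (ZOI, mm).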

Pseudomonas aeruginosa = assay: Antibacterial activity against Pseudomonas aeruginosa MTCC 4673 at 150 ug/ml after 24 hrs by agar well diffusion assay; type: functional; settings: MTCC 4673, 24 h, read-out: IZ
Outline: (§2)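 Agar well diffusion screen against the two Gram-positive strains (S. aureus, S. pyogenes) and the two Gram-negative strains (P. aeruginosa, K. pneumoniae). Streptomycin was the reference drug. Activity was read as zone of inhibition (mm).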

Klebsiella pneumoniae = assay: Antibacterial activity against Klebsiella pneumoniae MTCC 109 at 150 ug/ml after 24 hrs by agar well diffusion assay; type: functional; settings: MTCC 109, 24 h, read-out: IZ; outline: as §2
MCF7 = assay: Anticancer activity against human MCF7 cells assessed as cell viability after 48 hrs by MTT microcultured tetrazolium assay; type: functional, cell-based; settings: MCF7, 48 h
Outline: (§3)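 MTT-microcultured tetrazolium viability read-out in MCF-7 and HepG2 cells exposed to test samples. Surviving fraction was plotted against drug concentration to give survival curves, and IC50 was taken from these curves.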

Aspergillus niger = assay: Antifungal activity against Aspergillus niger MTCC 282 at 150 ug/ml after 48 hrs by agar well diffusion method; type: functional; settings: MTCC 282, 48 h, read-out: IZ; outline: as §1
HepG2 = assay: Anticancer activity against human HepG2 cells assessed as cell viability after 48 hrs by MTT microcultured tetrazolium assay; type: functional, cell-based; settings: HepG2, 48 h; outline: as §3
Streptococcus pyogenes = assay: Antibacterial activity against Streptococcus pyogenes MTCC 1926 at 150 ug/ml after 24 hrs by agar well diffusion assay; type: functional; settings: MTCC 1926, 24 h, read-out: IZ; outline: as §2
Candida albicans = assay: Antifungal activity against Candida albicans MTCC 183 at 150 ug/ml after 48 hrs by agar well diffusion method; type: functional; settings: MTCC 183, 48 h, read-out: IZ; outline: as §1
Staphylococcus aureus = assay: Antibacterial activity against Staphylococcus aureus MTCC 96 at 150 ug/ml after 24 hrs by agar well diffusion assay; type: functional; settings: MTCC 96, 24 h, read-out: IZ; outline: as §2
Nakaseomyces glabratus = assay: Antifungal activity against Candida glabrata MTCC3019 at 150 ug/ml after 48 hrs by agar well diffusion method; type: functional; settings: MTCC3019, 48 h, read-out: IZ; outline: as §1

Row | pIC50 (MCF7) | pIC50 (HepG2) | SMILES | zone of inhibition at 150 µg/mL (Aspergillus parasiticus) | zone of inhibition at 150 µg/mL (Pseudomonas aeruginosa) | zone of inhibition at 150 µg/mL (Klebsiella pneumoniae) | zone of inhibition at 150 µg/mL (Aspergillus niger) | zone of inhibition at 150 µg/mL (Streptococcus pyogenes) | zone of inhibition at 150 µg/mL (Candida albicans) | zone of inhibition at 150 µg/mL (Staphylococcus aureus) | zone of inhibition at 150 µg/mL (Nakaseomyces glabratus)
1 | 3.78 | 4.16 | Cc1[nH]c2ccccc2c1/C=c1\sc2n(c1=O)C(c1ccc(Cl)cc1)C1=C(N=2)c2ccccc2CC1 (stereo unspecified) | 14 mm | 17 mm | 8 mm | 14 mm | 8 mm | 16 mm | 13 mm | 19 mm
2 | 4.63 | 4.46 | COc1ccc2c(c1)CCC1=C2N=c2s/c(=C\c3c[nH]c4ccccc34)c(=O)n2C1c1ccc(Cl)cc1 (stereo unspecified) | 10 mm | 8 mm | 8 mm | 8 mm | 8 mm | 8 mm | 8 mm | 14 mm
3 | 4.17 | 4.59 | COc1ccc2c(c1)CCC1=C2N=c2s/c(=C\c3c[nH]c4ccccc34)c(=O)n2C1c1ccc(F)cc1 (stereo unspecified) | 10 mm | 21 mm | 17 mm | 10 mm | 8 mm | 8 mm | 21 mm | 8 mm
4 | 4.68 | 4.56 | COc1ccc2[nH]cc(/C=c3\sc4n(c3=O)C(c3ccc(Cl)cc3)C3=C(N=4)c4ccccc4CC3)c2c1 (stereo unspecified) | 18 mm | 14 mm | 8 mm | 18 mm | 8 mm | 15 mm | 14 mm | 16 mm
5 | < 3.70 | 3.70 | O=c1/c(=C/c2c[nH]c3ccccc23)sc2n1C(c1cccc([N+](=O)[O-])c1)C1=C(N=2)c2ccccc2CC1 (stereo unspecified) | 12 mm | 8 mm | 8 mm | 12 mm | 8 mm | 8 mm | 8 mm | 10 mm
6 | 4.37 | 4.79 | O=c1/c(=C/c2c[nH]c3ccccc23)sc2n1C(c1ccc(Cl)cc1)C1=C(N=2)c2ccccc2CC1 (stereo unspecified) | 12 mm | 18 mm | 8 mm | 12 mm | 8 mm | 8 mm | 12 mm | 12 mm
7 | 3.95 | < 3.70 | COc1ccc(C2C3=C(N=c4s/c(=C\c5c(C)[nH]c6ccccc56)c(=O)n42)c2ccc(OC)cc2CC3)cc1 (stereo unspecified) | 10 mm | 8 mm | 8 mm | 8 mm | 8 mm | 8 mm | 8 mm | 8 mm
8 | 4.51 | 4.24 | COc1ccc(C2C3=C(N=c4s/c(=C\c5c[nH]c6ccc(OC)cc56)c(=O)n42)c2ccc(OC)cc2CC3)cc1 (stereo unspecified) | 10 mm | 8 mm | 8 mm | 14 mm | 8 mm | 8 mm | 8 mm | 8 mm
9 | 5.05 | 4.66 | COc1ccc2c(c1)CCC1=C2N=c2s/c(=C\c3c[nH]c4ccc(Br)cc34)c(=O)n2C1c1ccc(F)cc1 (stereo unspecified) | 8 mm | 22 mm | 18 mm | 8 mm | 8 mm | 8 mm | 22 mm | 10 mm

The next lines start with the molecule.

Row | SMILES | pIC50 (MCF7) | pIC50 (HepG2) | zone of inhibition at 150 µg/mL (Aspergillus parasiticus) | zone of inhibition at 150 µg/mL (Pseudomonas aeruginosa) | zone of inhibition at 150 µg/mL (Klebsiella pneumoniae) | zone of inhibition at 150 µg/mL (Aspergillus niger) | zone of inhibition at 150 µg/mL (Streptococcus pyogenes) | zone of inhibition at 150 µg/mL (Candida albicans) | zone of inhibition at 150 µg/mL (Staphylococcus aureus) | zone of inhibition at 150 µg/mL (Nakaseomyces glabratus)
10 | COc1ccc2c(c1)CCC1=C2N=c2s/c(=C\c3c[nH]c4ccccc34)c(=O)n2C1c1cccc([N+](=O)[O-])c1 (stereo unspecified) | < 3.70 | 4.15 | 8 mm | 8 mm | 8 mm | 12 mm | 8 mm | 8 mm | 8 mm | 8 mm
11 | COc1ccc(C2C3=C(N=c4s/c(=C\c5c[nH]c6ccccc56)c(=O)n42)c2ccc(OC)cc2CC3)cc1 (stereo unspecified) | 4.26 | 4.21 | 18 mm | 8 mm | 15 mm | 18 mm | 18 mm | 18 mm | 17 mm | 20 mm
12 | COc1ccc2c(c1)CCC1=C2N=c2s/c(=C\c3c[nH]c4ccc(Br)cc34)c(=O)n2C1c1ccc(Cl)cc1 (stereo unspecified) | 5.59 | 4.94 | 10 mm | 8 mm | 8 mm | 10 mm | 8 mm | 8 mm | 8 mm | 10 mm
13 | COc1ccc2c(c1)CCC1=C2N=c2s/c(=C\c3c[nH]c4ccc(OC)cc34)c(=O)n2C1c1ccc(F)cc1 (stereo unspecified) | 3.71 | 4.06 | 10 mm | 8 mm | 15 mm | 10 mm | 8 mm | 8 mm | 8 mm | 10 mm
14 | COc1ccc2c(c1)CCC1=C2N=c2s/c(=C\c3c(C)[nH]c4ccccc34)c(=O)n2C1c1ccc(F)cc1 (stereo unspecified) | 4.08 | 4.13 | 8 mm | 13 mm | 16 mm | 12 mm | 8 mm | 8 mm | 13 mm | 8 mm
15 | O=c1/c(=C/c2c[nH]c3ccc(Br)cc23)sc2n1C(c1ccc(Cl)cc1)C1=C(N=2)c2ccccc2CC1 (stereo unspecified) | 4.72 | 4.86 | 8 mm | 15 mm | 8 mm | 8 mm | 8 mm | 8 mm | 13 mm | 10 mm
16 | COc1ccc2c(c1)CCC1=C2N=c2s/c(=C\c3c(C)[nH]c4ccccc34)c(=O)n2C1c1ccc(Cl)cc1 (stereo unspecified) | 4.21 | 4.41 | 12 mm | 8 mm | 8 mm | 8 mm | 8 mm | 8 mm | 8 mm | 8 mm
17 | COc1ccc2c(c1)CCC1=C2N=c2s/c(=C\c3c(C)[nH]c4ccccc34)c(=O)n2C1c1cccc([N+](=O)[O-])c1 (stereo unspecified) | < 3.70 | 4.02 | 18 mm | 13 mm | 14 mm | 20 mm | 15 mm | 17 mm | 16 mm | 14 mm
18 | COc1ccc2c(c1)CCC1=C2N=c2s/c(=C\c3c[nH]c4ccc(Br)cc34)c(=O)n2C1c1cccc([N+](=O)[O-])c1 (stereo unspecified) | < 3.70 | < 3.70 | 10 mm | 8 mm | 17 mm | 10 mm | 16 mm | 8 mm | 19 mm | 8 mm
19 | COc1cccc2c1C(=O)c1c(O)c3c(c(O)c1C2=O)C[C@@](O)(C(=O)CO)C[C@@H]3O[C@H]1C[C@H](N)[C@H](O)[C@H](C)O1 [DOXORUBICIN] |  | 5.96 |  |  |  |  |  |  |  | 
20 | COc1ccc2c(c1)CCC1=C2N=c2s/c(=C\c3c[nH]c4ccc(C)cc34)c(=O)n2C1c1cccc([N+](=O)[O-])c1 (stereo unspecified) | < 3.70 | 4.29 | 8 mm | 8 mm | 17 mm | 8 mm | 17 mm | 8 mm | 17 mm | 12 mm
